From paper PMC7508885 (SLAS discovery : advancing life sciences R & D, 2020)
pIC50, pKi: −log10 of the molar value. Blank lines part the entries; values can stand above or below the compound they belong to.

Key:
P. aeruginosa TyrRS-S [1] = molecular target: T1, P. aeruginosa TyrRS-S (Pseudomonas aeruginosa, UniProt Q9HWP3); assay: ATP:PPi exchange reaction; type: biochemical; conditions: other substrate (Tyr or ATP) held at 2 mM; enzyme 0.4 μM
P. aeruginosa TyrRS-Z [2] = molecular target: T2, P. aeruginosa TyrRS-Z (Pseudomonas aeruginosa, UniProt Q9I5Q3); assay: ATP:PPi exchange reaction; type: biochemical; conditions: other substrate (Tyr or ATP) held at 2 mM; enzyme 0.4 μM
T2 sequence (Q9I5Q3 whole entry): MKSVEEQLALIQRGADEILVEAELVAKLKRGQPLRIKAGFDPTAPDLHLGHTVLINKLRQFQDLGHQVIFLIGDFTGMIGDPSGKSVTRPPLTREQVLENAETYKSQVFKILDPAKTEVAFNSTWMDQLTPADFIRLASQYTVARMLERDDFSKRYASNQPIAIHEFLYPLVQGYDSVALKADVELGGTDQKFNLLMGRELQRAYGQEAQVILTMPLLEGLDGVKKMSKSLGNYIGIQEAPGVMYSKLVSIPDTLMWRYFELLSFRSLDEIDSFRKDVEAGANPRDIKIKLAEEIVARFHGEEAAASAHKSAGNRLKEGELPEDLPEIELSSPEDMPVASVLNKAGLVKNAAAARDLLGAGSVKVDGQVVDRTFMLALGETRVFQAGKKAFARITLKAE

[3] = system: human embryonic kidney 293 cells (HEK293); assay: In vitro cytotoxicity test; type: cell-based; conditions: 25-400 μg/mL, 24 h, triplicate
[4] = system: Moraxella catarrhalis (ATCC 25238); assay: Broth microdilution MIC testing; type: cell-based; conditions: Gram-negative M. catarrhalis
Procedure, shortened: (§1)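 Broth microdilution MIC testing following CLSI guideline M7-A7, run against a 10-strain bacterial panel that included E. coli and P. aeruginosa efflux-pump mutants and a hypersensitive P. aeruginosa strain.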

P. aeruginosa TyrRS-S [5] = molecular target: T1, P. aeruginosa TyrRS-S; assay: Binding mode assay; type: biochemical; conditions: for shift in the IC50 with increasing ATP concentration (competition with ATP): ATP 25-1000 μM, Tyr held constant; for shift in the IC50 with increasing ATP concentration (competition with ATP) / shift in the IC50 with increasing Tyr concentration (competition with Tyr): TyrRS-S 0.05 μM; for shift in the IC50 with increasing Tyr concentration (competition with Tyr): Tyr 25-300 μM, ATP held at 2.5 mM
P. aeruginosa TyrRS-S [6] = molecular target: T1, P. aeruginosa TyrRS-S; assay: SPA-based tRNA aminoacylation assay; type: biochemical
[7] = system: Haemophilus influenzae (ATCC 49766); assay: Broth microdilution MIC testing; type: cell-based; conditions: Gram-negative respiratory pathogen H. influenzae
Procedure, shortened: as §1

P. aeruginosa TyrRS-Z [8] = molecular target: T2, P. aeruginosa TyrRS-Z; assay: SPA-based tRNA aminoacylation assay; type: biochemical
NIH-3T3 cell line = conditions: quantitative high-throughput screening; ref PubChem CID 53183345; cited from earlier work
HEK-293 cell line = conditions: quantitative high-throughput screening; ref PubChem CID 53183345; cited from earlier work
S. aureus TyrRS = conditions: cited from earlier work
TyrRS = conditions: cited from earlier work
LysRS = conditions: cited from earlier work
eukaryotic LysRS = conditions: cited from earlier work

T1 sequence (Q9HWP3 whole entry): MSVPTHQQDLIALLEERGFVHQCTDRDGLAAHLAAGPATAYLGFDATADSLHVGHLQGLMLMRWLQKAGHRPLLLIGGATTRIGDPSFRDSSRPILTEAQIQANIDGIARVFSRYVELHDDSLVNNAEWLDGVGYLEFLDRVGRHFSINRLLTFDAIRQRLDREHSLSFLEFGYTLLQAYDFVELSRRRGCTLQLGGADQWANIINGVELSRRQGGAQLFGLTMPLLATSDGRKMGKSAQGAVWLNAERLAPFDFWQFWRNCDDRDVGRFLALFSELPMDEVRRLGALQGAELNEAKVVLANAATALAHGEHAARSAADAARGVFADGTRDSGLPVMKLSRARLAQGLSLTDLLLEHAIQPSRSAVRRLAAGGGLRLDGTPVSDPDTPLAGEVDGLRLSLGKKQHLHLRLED

SMILES: Nc1ncnc2c1ncn2[C@@H]1O[C@H](COP(=O)(O)OP(=O)(O)OP(=O)(O)O)[C@@H](O)[C@H]1O [ATP]
- kcat^obs for interaction with TyrRS-S (P. aeruginosa TyrRS-S [1]): 1.0 s⁻¹
- kcat^obs for interaction with TyrRS-Z (P. aeruginosa TyrRS-Z [2]): 3.8 s⁻¹

SMILES: O=C1Nc2ccccc2Oc2cc(N3CCc4ccccc4C3)c(S(=O)(=O)N3CCCCC3)cc21 [BCD37H06, 3-(3,4-dihydroisoquinolin-2(1H)-yl)-2-(piperidin-1-ylsulfonyl) dibenzo[b,f][1,4]oxazepin-11(10H)-one]
- toxicity to human cell cultures [3]: failed to exhibit toxic effects at any concentrations tested
- inhibition of cultures (MIC testing) [4]: inhibited
- shift in the IC50 with increasing ATP concentration (competition with ATP) (P. aeruginosa TyrRS-S [5]): no shift in the IC50
- shift in the IC50 with increasing Tyr concentration (competition with Tyr) (P. aeruginosa TyrRS-S [5]): no shift in the IC50
- pIC50 (P. aeruginosa TyrRS-S [6]): 4.62
- effectiveness against cultures (MIC testing) [7]: effective

SMILES: CC(=O)N1CCc2cc(Br)c(S(=O)(=O)NCCN3CCCCC3C)cc21 (stereo not shown) [BCD38C11, 1-acetyl-5-bromo-N-[2-(2-methylpiperidin-1-yl)ethyl]indoline-6-sulfonamide]
- toxicity to human cell cultures [3]: failed to exhibit toxic effects at any concentrations tested
- inhibition of cultures (MIC testing) [4]: inhibited
- pKi (P. aeruginosa TyrRS-S [5]): 5.28
- shift in the IC50 with increasing ATP concentration (competition with ATP) (P. aeruginosa TyrRS-S [5]): increased with increasing ATP concentrations
- shift in the IC50 with increasing Tyr concentration (competition with Tyr) (P. aeruginosa TyrRS-S [5]): no change in the IC50 values
- pIC50 (P. aeruginosa TyrRS-Z [8]): 3.62
- pIC50 (P. aeruginosa TyrRS-S [6]): 4.15

- inhibition of cultures (MIC testing) [4]: inhibited
- shift in the IC50 with increasing Tyr concentration (competition with Tyr) (P. aeruginosa TyrRS-S [5]): no change in the IC50 values
SMILES: Cc1ccc(N2CN(CC(=O)Nc3cccc(Cl)c3)S(=O)(=O)c3cccnc32)cc1 [BCD49D09, N1-(3-chlorophenyl)-2-[4-(4-methylphenyl)-1,1-dioxo-3,4-dihydro-1λ6-pyrido[2,3-e][1,2,4]thiadiazin-2(1H)-yl] acetamide]
- toxicity to human cell cultures [3]: failed to exhibit toxic effects at any concentrations tested
- shift in the IC50 with increasing ATP concentration (competition with ATP) (P. aeruginosa TyrRS-S [5]): increased with increasing ATP concentrations

SMILES: O=C(c1ccccc1)N1CCCn2cc(-c3ccc4c(c3)OCO4)nc21 [BCD54B04, [2-(1,3-benzodioxol-5-yl)-6,7-dihydroimidazo[1,2-a]pyrimidin-8(5H)-yl](phenyl) methanone]
- toxicity to human cell cultures [3]: failed to exhibit toxic effects at any concentrations tested
- inhibition of cultures (MIC testing) [4]: inhibited
- toxicity in NIH-3T3 cell line (NIH-3T3 cell line): nontoxic
- shift in the IC50 with increasing ATP concentration (competition with ATP) (P. aeruginosa TyrRS-S [5]): no shift in the IC50
- shift in the IC50 with increasing Tyr concentration (competition with Tyr) (P. aeruginosa TyrRS-S [5]): no shift in the IC50
- pIC50 (P. aeruginosa TyrRS-S [6]): 4.30
- toxicity in HEK-293 cell line (HEK-293 cell line): nontoxic
- effectiveness against cultures (MIC testing) [7]: effective

SMILES: N[C@@H](Cc1ccc(O)cc1)C(=O)NC(C(=O)O)[C@H]1[C@H](O)[C@]2(O)CO[C@@H]([C@@H]2O)N1O (stereo partly shown) [SB-219383]
- IC50 against S. aureus TyrRS (S. aureus TyrRS): low nanomolar range

SMILES: COc1ccc(-c2cc(=O)c3c(O)cc(O)cc3o2)cc1 [acacetin]
- effect on TyrRS (TyrRS): inhibitory effects

SMILES: C=CC1=C(C)/C(=C/c2[nH]c(Cc3[nH]c(/C=C4\NC(=O)C(C)=C4C=C)c(C)c3CCC(=O)O)c(CCC(=O)O)c2C)NC1=O [bilirubin]
- inhibition of LysRS (LysRS): specific inhibitor of ATP binding

SMILES: O=c1cc(-c2ccccc2)oc2cc(O)cc(O)c12 [chrysin]
- effect on TyrRS (TyrRS): inhibitory effects

SMILES: C[C@H]1CCC[C@H](C[C@H]2Cc3cc(O)cc(O)c3C(=O)O2)O1 [cladosporin]
- inhibition of eukaryotic LysRS (eukaryotic LysRS): potent ATP competitive inhibitor

SMILES: O=C(O[C@@H]1Cc2c(O)cc(O)cc2O[C@@H]1c1cc(O)c(O)c(O)c1)c1cc(O)c(O)c(O)c1 [epigallocatechin, gallate]
- effect on TyrRS (TyrRS): inhibitory effects

SMILES: COc1ccc(-c2oc3cc(O)cc(O)c3c(=O)c2O)cc1 [kaempferide]
- effect on TyrRS (TyrRS): inhibitory effects
